Reference: ChEMBL document CHEMBL5674890, “Selective inhibition of CBP/p300 HAT by A-485 results in suppression of lipogenesis and hepatic gluconeogenesis” (Cell Death Dis, 2020)
Calls of active or inactive are those of the source. No cut-off for these calls is given here.

Columns and labels:
[1] = tested on: Mus musculus; test: Anti-obesity activity in C57BL/6 mouse supplemented with normal chow diet assessed as decrease in total fat mass at 20 mg/kg/day, ip administered for 1 week measured by EchoMRI live analysis; assay type: functional; design: scale not given: the % may be the effect or the level left; conditions: time 1 weeks
Method in brief: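 Normal-chow male C57BL/6 mice, 8 weeks old, ip 20 mg·kg−1·day−1 daily for 7 days. Total lean and fat mass measured in live animals by EchoMRI. Mean ± SEM, n = 5–9.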

[2] = tested on: Mus musculus; test: Anti-obesity activity in 6 hrs fasted C57BL/6 mouse supplemented with normal chow diet assessed as effect on fasting blood glucose at 20 mg/kg/day, ip administered for 1 week; assay type: functional, organism-based; conditions: time 1.0 weeks
Method in brief: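 8-week-old male C57BL/6 mice on normal chow, ip 20 mg·kg−1·day−1 for 7 days. Blood glucose measured randomly fed or after 6 h or 16 h fasting, as the line states. Mean ± SEM, n = 5–9.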

[3] = tested on: Mus musculus; test: Anti-obesity activity in C57BL/6 mouse supplemented with high fat diet assessed as decrease in body weight at 20 mg/kg/day, ip administered for 1 week; assay type: functional, organism-based; conditions: time 1.0 weeks
Method in brief: (§1)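 Male C57BL/6 mice fed high-fat diet for 14 weeks from 5 weeks of age, then ip 20 mg·kg−1·day−1 for 7 days. Body weight, EchoMRI lean/fat mass, and random or 16 h-fasted blood glucose recorded, as the line states.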

[4] = tested on: Mus musculus; test: Anti-obesity activity in C57BL/6 mouse supplemented with high fat diet assessed as decrease in fasting blood glucose at 20 mg/kg/day, ip administered for 1 week; assay type: functional, organism-based; conditions: time 1.0 weeks; method in brief: as §1
[5] = tested on: Mus musculus; test: Inhibition of lipogenesis in C57BL/6 mouse supplemented with high-fat diet assessed as decrease in gross size of WAT at 20 mg/kg/day, ip administered for 1 week; assay type: functional, organism-based; conditions: time 1.0 weeks
Method in brief: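 Male C57BL/6 mice were fed high-fat diet for 14 weeks from 5 weeks of age, then injected ip with 20 mg·kg−1·day−1 for 7 days or given vehicle. Epididymal and inguinal WAT were weighed, examined by H&E, and analysed. Transcripts were measured by Trizol/SYBR Green RT-qPCR; proteins by western blot. n = 5–9; mean ± SEM.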

[6] = tested on: Adipocyte; test: Inhibition of lipogenesis in mouse adipocytes isolated stromal vascular cells assessed as decrease in SREBP-1c mRNA expression measured after 24 hrs by RT-qPCR assay; assay type: functional, cell-based
Method in brief: (§2)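 Stromal vascular cells from inguinal WAT of C57BL/6 mice, grown in DMEM/F12 + 10% FBS at 37 °C, 10% CO2. At confluence, induced 48 h with 5 μg/ml insulin, 1 μM dexamethasone, 0.5 mM isobutylmethylxanthine, then 6 days in 5 μg/ml insulin; fully differentiated day 8. Mature adipocytes exposed to inhibitor 24 h. Total RNA by Trizol, SYBR Green RT-qPCR; protein by western blot.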

[7] = tested on: Adipocyte; test: Inhibition of lipogenesis in mouse adipocytes isolated stromal vascular cells assessed as decrease in FABP4 mRNA expression measured after 24 hrs by RT-qPCR assay; assay type: functional, cell-based; method in brief: as §2
[8] = tested on: Adipocyte; test: Inhibition of lipogenesis in mouse adipocytes isolated stromal vascular cells assessed as decrease in PPARgamma protein expression measured after 24 hrs by western blot analysis; assay type: functional, cell-based
[9] = tested on: Adipocyte; test: Inhibition of lipogenesis in mouse adipocytes isolated stromal vascular cells assessed as decrease in C/EBPalpha protein expression measured after 24 hrs by western blot analysis; assay type: functional, cell-based
[10] = tested on: Mus musculus; test: Inhibition of hepatic lipogenesis in C57BL/6 mouse supplemented with high fat diet assessed as decrease in triglyceride level at 20 mg/kg/day, ip administered for 1 week; assay type: functional, organism-based; conditions: time 1.0 weeks
Method in brief: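 Male C57BL/6 mice received ip A-485 at 20 mg·kg−1·day−1 for 7 days, versus vehicle. NCD mice were 8 weeks old. HFD mice had been on high-fat diet for 14 weeks from 5 weeks of age. Liver triglyceride and total cholesterol content was determined. n = 5–9; mean ± SEM.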

[11] = tested on: Hepatocyte; test: Inhibition of lipogenesis in mouse primary hepatocytes assessed as decrease in HMGCS1 mRNA expression at 3 uM in presence of 100 nM insulin and 5 to 25 mM glucose measured after 18 hrs by RT-qPCR assay; assay type: functional, cell-based
Method in brief: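 Primary hepatocytes isolated from C57BL/6 mice by two-step perfusion. Cells incubated 18 h with 3 μM inhibitor, with 0 or 100 nM insulin and 5 or 25 mM glucose. Transcripts quantified by SYBR Green RT-qPCR after Trizol RNA extraction; proteins by western blot of lysates. Mean ± SEM.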

[12] = tested on: Hepatocyte; test: Inhibition of lipogenesis in mouse primary hepatocytes assessed as decrease in ACC protein expression at 3 uM in presence of 100 nM insulin and 5 to 25 mM glucose measured after 18 hrs by western blot analysis; assay type: functional, cell-based
[13] = tested on: Hepatocyte; test: Inhibition of glucogenesis in mouse primary hepatocytes stimulated with 100 uM 8-Br-cAMP assessed as decrease in PEPCK mRNA expression at 3 uM in presence of cAMP measured after 8 hrs by RT-qPCR assay; assay type: functional, cell-based
Method in brief: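 Primary mouse hepatocytes treated with 3 μM compound and 100 μM 8-Br-cAMP for 8 h. Trizol RNA, SYBR Green RT-qPCR of the named transcript. Mean ± SEM, three independent experiments.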

[14] = tested on: Hepatocyte; test: Inhibition of glucogenesis in mouse primary hepatocytes stimulated with 100 uM 8-Br-cAMP assessed as effect on pAMPK protein expression at 3 uM measured after 1 hr by western blot analysis; assay type: functional, cell-based
Method in brief: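 Primary hepatocytes from C57BL/6 mice, isolated by two-step perfusion, were co-treated with 3 μM A-485 and 100 μM 8-Br-cAMP for 1 h. Phospho-CREB, phospho-AMPK and phospho-TORC2 were detected by western blot of cell lysates. Three independent experiments; mean ± SEM.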

[15] = tested on: HepG2; test: Inhibition of glucogenesis in human HepG2 cells stimulated with 8-Br-cAMP at 3 uM assessed as effect on change in CBP/CREB interaction measured by coimmunoprecipitation analysis; assay type: functional, cell-based
Method in brief: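 HepG2 cells treated with 3 μM compound. CREB association with CBP and TORC2 assessed by coimmunoprecipitation (antibody 2 h, protein A/G beads overnight at 4 °C) and western blot.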

[16] = species: Mus musculus; test: Inhibition of glucogenesis in mouse assessed as decrease in hepatic FOXO1 protein expression measured by western blot analysis; assay type: functional, organism-based
Method in brief: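 Livers from vehicle- or treated mice (ip 20 mg·kg−1·day−1 for 7 days) homogenized in lysis buffer; FOXO1 and C/EBPα analysed by western blot.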

[17] = molecular target: T1, CREB-binding protein/Histone acetyltransferase p300 (Homo sapiens) (UniProt Q09472+Q92793); test: Inhibition of CBP/p300 in mouse primary hepatocytes stimulated with 100 uM 8-Br-cAMP assessed as decrease in half-life of endogenous FOXO1 at 3 uM in presence of 10 ug/ml cycloheximide; assay type: cell-based; conditions: Primary hepatocyte
T1 sequence (Q09472 whole entry, looked up): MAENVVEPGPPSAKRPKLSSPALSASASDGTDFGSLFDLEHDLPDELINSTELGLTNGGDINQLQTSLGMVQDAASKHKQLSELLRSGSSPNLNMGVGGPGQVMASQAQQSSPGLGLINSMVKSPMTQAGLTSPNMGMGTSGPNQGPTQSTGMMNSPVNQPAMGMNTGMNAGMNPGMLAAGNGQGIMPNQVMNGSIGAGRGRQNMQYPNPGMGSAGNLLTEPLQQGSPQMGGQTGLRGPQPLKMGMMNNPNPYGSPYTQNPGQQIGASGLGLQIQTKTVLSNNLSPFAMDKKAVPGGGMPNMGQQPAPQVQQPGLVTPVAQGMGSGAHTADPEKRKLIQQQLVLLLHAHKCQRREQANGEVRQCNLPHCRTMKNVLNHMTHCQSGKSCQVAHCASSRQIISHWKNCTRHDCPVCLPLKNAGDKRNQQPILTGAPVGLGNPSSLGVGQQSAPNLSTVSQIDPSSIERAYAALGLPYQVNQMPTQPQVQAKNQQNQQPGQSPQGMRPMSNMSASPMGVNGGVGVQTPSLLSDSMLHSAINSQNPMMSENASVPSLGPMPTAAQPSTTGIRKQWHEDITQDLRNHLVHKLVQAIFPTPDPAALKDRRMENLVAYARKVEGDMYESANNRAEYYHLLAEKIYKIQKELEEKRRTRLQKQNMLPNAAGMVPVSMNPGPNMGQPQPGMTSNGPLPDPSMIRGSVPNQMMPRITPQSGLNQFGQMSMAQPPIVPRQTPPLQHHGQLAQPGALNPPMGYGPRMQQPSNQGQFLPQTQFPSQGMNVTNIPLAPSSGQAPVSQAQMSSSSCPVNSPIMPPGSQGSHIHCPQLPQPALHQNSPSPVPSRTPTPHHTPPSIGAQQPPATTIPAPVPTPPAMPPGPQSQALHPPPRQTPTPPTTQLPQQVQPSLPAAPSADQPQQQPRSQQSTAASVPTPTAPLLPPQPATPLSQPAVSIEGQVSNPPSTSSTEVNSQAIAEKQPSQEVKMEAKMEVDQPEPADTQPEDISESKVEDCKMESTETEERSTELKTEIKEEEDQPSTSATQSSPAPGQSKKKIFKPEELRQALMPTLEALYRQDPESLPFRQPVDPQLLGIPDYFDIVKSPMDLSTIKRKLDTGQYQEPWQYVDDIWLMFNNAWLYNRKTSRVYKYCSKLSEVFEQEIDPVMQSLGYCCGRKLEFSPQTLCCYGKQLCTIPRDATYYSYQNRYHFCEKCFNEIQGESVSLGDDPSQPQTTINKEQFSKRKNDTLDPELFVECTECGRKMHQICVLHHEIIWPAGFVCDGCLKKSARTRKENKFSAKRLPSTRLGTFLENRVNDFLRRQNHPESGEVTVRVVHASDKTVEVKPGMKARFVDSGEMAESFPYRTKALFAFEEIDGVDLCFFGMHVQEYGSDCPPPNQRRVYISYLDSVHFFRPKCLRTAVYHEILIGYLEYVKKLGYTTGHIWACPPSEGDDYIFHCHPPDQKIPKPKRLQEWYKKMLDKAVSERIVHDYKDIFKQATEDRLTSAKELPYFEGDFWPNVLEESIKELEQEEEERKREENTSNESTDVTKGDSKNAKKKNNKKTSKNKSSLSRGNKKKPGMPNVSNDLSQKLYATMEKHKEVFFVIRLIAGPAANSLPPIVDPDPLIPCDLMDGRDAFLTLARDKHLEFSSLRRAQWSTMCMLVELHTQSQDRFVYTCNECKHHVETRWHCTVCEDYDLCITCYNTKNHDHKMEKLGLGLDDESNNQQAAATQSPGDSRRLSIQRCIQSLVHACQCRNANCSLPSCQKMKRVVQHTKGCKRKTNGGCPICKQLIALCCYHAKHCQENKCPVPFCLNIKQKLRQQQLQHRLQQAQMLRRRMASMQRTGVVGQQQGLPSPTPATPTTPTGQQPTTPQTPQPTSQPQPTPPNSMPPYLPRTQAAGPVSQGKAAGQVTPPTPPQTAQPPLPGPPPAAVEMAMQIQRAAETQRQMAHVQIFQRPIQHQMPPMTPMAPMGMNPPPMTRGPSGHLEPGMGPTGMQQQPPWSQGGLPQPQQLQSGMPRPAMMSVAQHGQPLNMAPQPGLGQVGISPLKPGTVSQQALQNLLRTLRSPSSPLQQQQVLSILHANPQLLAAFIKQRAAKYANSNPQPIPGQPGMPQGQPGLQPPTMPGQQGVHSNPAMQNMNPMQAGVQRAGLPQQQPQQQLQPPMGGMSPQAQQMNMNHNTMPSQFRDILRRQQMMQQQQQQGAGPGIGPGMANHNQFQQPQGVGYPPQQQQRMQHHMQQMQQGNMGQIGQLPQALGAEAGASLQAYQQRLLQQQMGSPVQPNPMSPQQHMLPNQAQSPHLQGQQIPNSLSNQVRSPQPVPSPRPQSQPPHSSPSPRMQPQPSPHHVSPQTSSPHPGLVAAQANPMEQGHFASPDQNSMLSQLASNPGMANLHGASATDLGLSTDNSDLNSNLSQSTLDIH
T1 sequence (Q92793 whole entry, looked up): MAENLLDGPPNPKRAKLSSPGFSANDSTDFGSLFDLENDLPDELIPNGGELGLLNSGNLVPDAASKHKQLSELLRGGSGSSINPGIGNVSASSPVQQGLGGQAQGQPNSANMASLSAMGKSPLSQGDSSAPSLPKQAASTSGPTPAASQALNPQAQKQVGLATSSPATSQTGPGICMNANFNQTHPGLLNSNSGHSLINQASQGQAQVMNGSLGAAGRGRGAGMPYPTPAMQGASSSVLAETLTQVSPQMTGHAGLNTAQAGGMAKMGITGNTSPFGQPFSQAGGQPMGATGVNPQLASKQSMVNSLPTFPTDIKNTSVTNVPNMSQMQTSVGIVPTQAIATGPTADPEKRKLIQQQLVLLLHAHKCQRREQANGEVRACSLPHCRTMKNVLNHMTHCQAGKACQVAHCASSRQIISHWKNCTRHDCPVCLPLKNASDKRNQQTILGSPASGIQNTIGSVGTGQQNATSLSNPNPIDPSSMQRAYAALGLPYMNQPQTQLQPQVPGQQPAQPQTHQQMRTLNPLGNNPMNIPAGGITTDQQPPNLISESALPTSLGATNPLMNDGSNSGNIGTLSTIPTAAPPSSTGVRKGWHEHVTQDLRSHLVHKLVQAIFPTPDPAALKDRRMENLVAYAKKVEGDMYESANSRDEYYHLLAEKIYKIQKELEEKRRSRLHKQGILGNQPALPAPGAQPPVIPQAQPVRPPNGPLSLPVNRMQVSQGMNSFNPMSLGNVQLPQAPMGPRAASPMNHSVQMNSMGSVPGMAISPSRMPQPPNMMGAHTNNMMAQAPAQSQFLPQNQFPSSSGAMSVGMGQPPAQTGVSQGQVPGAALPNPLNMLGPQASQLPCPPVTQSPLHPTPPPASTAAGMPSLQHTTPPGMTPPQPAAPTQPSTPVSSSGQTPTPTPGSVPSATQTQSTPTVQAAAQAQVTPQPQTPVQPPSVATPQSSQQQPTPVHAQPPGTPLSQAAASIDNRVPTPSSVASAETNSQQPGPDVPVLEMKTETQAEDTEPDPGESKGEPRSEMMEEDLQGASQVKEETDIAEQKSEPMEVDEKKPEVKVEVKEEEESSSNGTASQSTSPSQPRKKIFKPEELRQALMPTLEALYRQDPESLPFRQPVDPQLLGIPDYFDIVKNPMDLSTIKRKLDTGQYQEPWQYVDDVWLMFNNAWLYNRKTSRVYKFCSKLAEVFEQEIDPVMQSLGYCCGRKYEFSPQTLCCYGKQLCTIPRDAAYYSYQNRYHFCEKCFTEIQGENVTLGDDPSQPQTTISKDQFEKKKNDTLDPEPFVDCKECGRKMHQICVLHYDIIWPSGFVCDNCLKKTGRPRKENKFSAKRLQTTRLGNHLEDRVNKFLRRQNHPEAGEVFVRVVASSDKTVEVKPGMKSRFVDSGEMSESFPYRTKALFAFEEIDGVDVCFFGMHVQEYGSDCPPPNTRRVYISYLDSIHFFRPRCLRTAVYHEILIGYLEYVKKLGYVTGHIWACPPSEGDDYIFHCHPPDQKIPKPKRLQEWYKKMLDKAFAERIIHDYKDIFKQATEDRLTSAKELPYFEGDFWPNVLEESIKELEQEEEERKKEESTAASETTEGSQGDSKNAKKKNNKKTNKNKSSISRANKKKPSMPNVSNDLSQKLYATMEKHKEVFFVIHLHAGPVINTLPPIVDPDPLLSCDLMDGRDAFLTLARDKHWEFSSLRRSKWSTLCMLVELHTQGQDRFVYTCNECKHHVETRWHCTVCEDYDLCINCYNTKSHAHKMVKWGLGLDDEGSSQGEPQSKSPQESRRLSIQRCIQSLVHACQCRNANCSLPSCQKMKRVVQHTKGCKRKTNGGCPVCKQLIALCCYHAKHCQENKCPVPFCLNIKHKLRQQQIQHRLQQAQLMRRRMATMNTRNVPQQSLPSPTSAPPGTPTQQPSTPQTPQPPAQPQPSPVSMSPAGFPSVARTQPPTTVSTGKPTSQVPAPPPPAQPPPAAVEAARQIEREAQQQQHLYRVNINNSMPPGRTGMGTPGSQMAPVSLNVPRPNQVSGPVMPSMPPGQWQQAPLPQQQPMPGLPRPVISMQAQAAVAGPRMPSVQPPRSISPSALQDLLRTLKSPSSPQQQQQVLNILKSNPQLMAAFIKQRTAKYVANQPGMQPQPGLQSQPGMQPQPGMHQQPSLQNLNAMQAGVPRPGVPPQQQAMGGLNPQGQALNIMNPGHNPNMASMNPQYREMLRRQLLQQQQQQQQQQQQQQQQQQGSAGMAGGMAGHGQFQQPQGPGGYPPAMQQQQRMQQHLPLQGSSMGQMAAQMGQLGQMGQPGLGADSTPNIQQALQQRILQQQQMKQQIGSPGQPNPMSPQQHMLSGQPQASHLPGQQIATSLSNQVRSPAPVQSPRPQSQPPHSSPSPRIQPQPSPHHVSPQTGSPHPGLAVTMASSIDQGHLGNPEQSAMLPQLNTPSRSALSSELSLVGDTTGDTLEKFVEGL
Method in brief: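 Primary mouse hepatocytes in 100 μM 8-Br-cAMP treated with 3 μM compound and 10 μg/ml cycloheximide for the indicated times. Endogenous FOXO1 immunoblotted; band intensity quantified. Three independent experiments.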

[18] = molecular target: T1, CREB-binding protein/Histone acetyltransferase p300 (Homo sapiens); test: Inhibition of CBP/p300 in human HepG2 cells assessed as increase in FOXO1 and COP1 interaction at 3 uM; assay type: cell-based
Method in brief: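 HepG2 cells treated with 3 μM compound. FOXO1–COP1 interaction assessed by immunoprecipitation: lysate with antibody 2 h, then protein A/G beads overnight at 4 °C, followed by western blot.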

CNC(=O)Nc1ccc2c(c1)CCS21OC(=O)N(CC(=O)N(Cc2ccc(F)cc2)[C@@H](C)C(F)(F)F)C1=O (stereo partly drawn)
Activity [1]: ~14%
Activity [2]: inactive
Activity [3]: Active
Activity [4]: Active
inhibition [5]: Active
inhibition [6]: Active
inhibition [7]: Active
inhibition [8]: Active
inhibition [9]: Active
inhibition [10]: Active
inhibition [11]: Active
inhibition [12]: Active
inhibition [13]: Active
inhibition [14]: inactive
inhibition [15]: inactive
inhibition [16]: Active
inhibition [17]: Active
inhibition [18]: Active
